We go through 19 molecules from ChEMBL document CHEMBL2021762, “Derivatives of 8-hydroxyquinoline--antibacterial agents that target intra- and extracellular Gram-negative pathogens” (Bioorg Med Chem Lett, 2012).

≈ marks a conversion by molar mass, not a printed value. Where “and” joins values, the source holds several entries; their conditions need not be identical. Equal entries are not always repeated. Calls of active or inactive are those of the source. The calls are words filed in the database; no cut-off is given here.

The subject of data set [1] is Yersinia pseudotuberculosis. Nature of the data set: Inhibition of type 3 secretion in Yersinia pseudotuberculosis at 50 uM by reporter gene assay. A digest of the protocol: (§1)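 Y. pseudotuberculosis T3S-linked reporter-gene screen, luminescence read on filter-based plate reader; compounds added from DMSO solutions. Tested at 10, 20, 50 and 100 µM, expressed as percent inhibition. EC50 taken from dose-response curves. Activity also checked with detergent present to exclude aggregation.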
(In general: In a reporter assay the amount or activity of a reporter protein is the signal.)

Data set [2] has as its system Yersinia pseudotuberculosis. As to the kind of experiment: Inhibition of type 3 secretion in Yersinia pseudotuberculosis at 100 uM by reporter gene assay. A digest of the protocol:
as §1

The subject of data set [3] is Yersinia pseudotuberculosis. As to the kind of experiment: Inhibition of type 3 secretion in Yersinia pseudotuberculosis at 20 uM by reporter gene assay. In short, it runs like this: as §1
Data set [4] concerns Yersinia pseudotuberculosis. Nature of the data set: Inhibition of type 3 secretion in Yersinia pseudotuberculosis at 10 uM by reporter gene assay. In short, it runs like this: as §1
The target in data set [5] is Tyrosine-protein phosphatase YopH (Yersinia pseudotuberculosis serotype I (strain IP32953)) (UniProt P08538). As to the kind of experiment: Inhibition of Yersinia pseudotuberculosis phosphatase activity of secreted YopH. In short, it runs like this:
(§2)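 Phosphatase activity of YopH secreted by Y. pseudotuberculosis, measured at 10, 20, 50 and 100 µM; expressed as percent inhibition. Some runs used HCl salt form.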

The test system of data set [6] is Yersinia pseudotuberculosis. Nature of the data set: Antibacterial activity against wild type Yersinia pseudotuberculosis infected in mouse J774 cells assessed as increase of host cell viability at 3.1 to 25 uM. It is filed as functional, organism-based. In short, it runs like this: (§3)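 J774 macrophages infected with Y. pseudotuberculosis, wild-type (pIB102) or T3S-deficient mutant (pIB604); uninfected control included. Viability read with CalceinAM fluorescence (green conversion in healthy cells). 100% = uninfected cells given DMSO alone.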

Data set [7] is described as follows: Cytotoxicity against human HeLa cells assessed as cell viability at 2 time MIC. Type of data set: cell-based. Conditions: read-out: Activity.
In data set [8] the target is Tyrosine-protein phosphatase YopH (Yersinia pseudotuberculosis serotype I (strain IP32953)) (UniProt P08538). As to the kind of experiment: Inhibition of Yersinia pseudotuberculosis phosphatase activity of secreted YopH at 100 uM. A digest of the protocol:
as §2

Data set [9] has as its system Chlamydia trachomatis. As to the kind of experiment: Antibacterial activity against Chlamydia trachomatis infected in HeLa cells at 100 uM up to 6 hrs. It is filed as functional, organism-based.
Data set [10] concerns Chlamydia trachomatis. As to the kind of experiment: Antibacterial activity against Chlamydia trachomatis infected in HeLa cells. Type of data set: functional. A digest of the protocol:
(§4)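 HeLa cells infected with C. trachomatis […] and incubated with compound in a dilution series, with a DMSO-treated control. Chlamydial inclusions are immunostained green and HeLa cells counterstained red. Inclusion size and number and HeLa cell morphology are judged by fluorescence microscopy. MIC is read from the absence of visible inclusions.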

In data set [11] the target is Tyrosine-protein phosphatase YopH (Yersinia pseudotuberculosis serotype I (strain IP32953)) (UniProt P08538). Nature of the data set: Inhibition of Yersinia pseudotuberculosis phosphatase activity of secreted YopH at 20 uM. In short, it runs like this:
as §2

A short description of data set [12]: (§5) Inhibition of type 3 secretion in Yersinia pseudotuberculosis by reporter gene assay. In short, it runs like this:
as §1

The subject of data set [13] is Yersinia pseudotuberculosis. Described as §5. A digest of the protocol:
as §1

The target in data set [14] is Tyrosine-protein phosphatase YopH (Yersinia pseudotuberculosis serotype I (strain IP32953)) (UniProt P08538). As to the kind of experiment: Inhibition of Yersinia pseudotuberculosis phosphatase activity of secreted YopH at 50 uM. In short, it runs like this: as §2
Another data set deals with J774. As to the kind of experiment: Cytotoxicity against mouse J774 cells assessed as cell viability at 3.1 to 25 uM. It is filed as cell-based. Conditions: j774, 25 µM.
The test system of data set [15] is Yersinia pseudotuberculosis. Nature of the data set: Antibacterial activity against T3S deficient Yersinia pseudotuberculosis infected in mouse J774 cells assessed as increase of host cell viability at 3.1 to 25 uM. It is filed as functional, organism-based. A digest of the protocol: as §3
Data set [16] deals with Tyrosine-protein phosphatase YopH (Yersinia pseudotuberculosis serotype I (strain IP32953)) (UniProt P08538). Nature of the data set: Inhibition of Yersinia pseudotuberculosis phosphatase activity of secreted YopH at 10 uM. In short, it runs like this:
as §2

Data set [17] concerns Chlamydia trachomatis. As to the kind of experiment: Antibacterial activity against Chlamydia trachomatis infected in HeLa cells at 50 uM up to 6 hrs. It is filed as functional, organism-based.
The test system of data set [18] is Chlamydia trachomatis. Nature of the data set: Antibacterial activity against Chlamydia trachomatis infected in HeLa cells assessed as reduction of inclusions size at 1.56 uM by fluorescence microscopy analysis. It is filed as functional, organism-based. In short, it runs like this:
as §4

For data set [19], the system named is HeLa. Nature of the data set: Cytotoxicity against human HeLa cells assessed as change in morphology by fluorescence microscopy. It is filed as cell-based. A digest of the protocol:
as §4

Data set [20] has as its system HeLa. As to the kind of experiment: Cytotoxicity against human HeLa cells assessed as visible inclusions by fluorescence microscopy. Type of data set: cell-based. A digest of the protocol: as §4

Tyrosine-protein phosphatase YopH (Yersinia pseudotuberculosis serotype I (strain IP32953)), sequence (P08538 whole entry): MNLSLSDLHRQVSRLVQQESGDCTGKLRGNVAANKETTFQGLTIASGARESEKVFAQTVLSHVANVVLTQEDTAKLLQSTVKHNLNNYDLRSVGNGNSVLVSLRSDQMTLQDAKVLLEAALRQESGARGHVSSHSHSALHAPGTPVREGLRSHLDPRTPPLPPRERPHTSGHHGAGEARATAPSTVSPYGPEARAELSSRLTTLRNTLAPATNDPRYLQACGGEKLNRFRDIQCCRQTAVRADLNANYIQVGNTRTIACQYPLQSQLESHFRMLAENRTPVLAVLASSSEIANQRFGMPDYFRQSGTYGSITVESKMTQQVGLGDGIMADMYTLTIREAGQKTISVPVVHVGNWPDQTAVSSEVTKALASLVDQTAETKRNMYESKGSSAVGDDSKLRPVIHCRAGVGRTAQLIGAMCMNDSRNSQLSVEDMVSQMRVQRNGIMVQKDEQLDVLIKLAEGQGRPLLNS

One may read the inhibition as how much of the control response was suppressed. Turning to `Oc1c(CN2CCCCC2)cc(Cl)c2cccnc12`, the inhibition in data set [1] worked out at 8%; in [2], 12%. Also, the inhibition result in [3] and in data set [4] was “inactive” in each case.
On to `Oc1c(CN2CCN(c3ccc(F)cc3)CC2)cc(Br)c2cccnc12`, for which the inhibition in [1] amounted to 78%; in data set [2], 89%. In addition, the inhibition result in data set [3] and in [4] was “inactive” in each case.
Turning to `Oc1c(CN2CCN(c3ccc(F)cc3)CC2)ccc2cccnc12`, the results for the inhibition in data set [1] and in data set [2] were 58% and 95%, respectively. In addition, the inhibition result in [3] and in data set [4] was “inactive” in each case.
A word on the MIC: it is the lowest concentration found to suppress growth. Lower therefore signals a more susceptible organism. In general, EC50 refers to the midpoint of the concentration-response curve. The low end stands for an effect from little substance, the high end for a need for much substance. `O=[N+]([O-])c1cc(CN2CCN(c3ccccc3)CC2)c(O)c2ncccc12`: the inhibition entry was “Dose-dependent effect” in data set [5]; 79% in [8]; 94% in data set [1]; 73% in data set [11]; “Dose-dependent effect” in [13]; 77% in [14]. Besides, the inhibition in data set [2] was found to be 97%; in data set [3], 88%; in [4] it was 66%; in [16] it was 49%. Besides, the result in data set [6] was Active. In [7], the viability amounted to 66.3%. For the same molecule, the outcome (in the data set on Chlamydia trachomatis [9]; in [15]) was inactive. The molecule further showed an MIC against Chlamydia trachomatis [10] of 25 µM (≈ 9.11 µg/mL). Also, the EC50 in [12] was 12.4 µM. In addition, in the data set on J774, the Activity result was “Toxic”.
In the case of `COc1ccccc1N1CCN(Cc2cc([N+](=O)[O-])c3cccnc3c2O)CC1`, the figures for the inhibition in [1], in data set [2] and in data set [3] were 77%, 85% and 25%, respectively. Also, in [4], the inhibition entry is “inactive”.
On to `O=[N+]([O-])c1cc(CN2CCC(c3ccccc3)C2)c(O)c2ncccc12` (racemic), for which the inhibition result in data set [5] was “Dose-dependent effect”; in data set [8] it was 69%; in data set [1], 95%; in data set [11], 64%; in data set [13], “Dose-dependent effect”; in data set [14], 68%. Also, the inhibition in [2] was 98%; in data set [3], 79%; in data set [4] it was 54%; in data set [16], 47%. For the same molecule, the outcome in data set [6] was Active. For the same molecule, the viability in [7] was 92.1%. Besides, the MIC against Chlamydia trachomatis [10] was determined as 12.5 µM (≈ 4.37 µg/mL). In data set [12], this molecule displayed an EC50 of 14.6 µM. Besides, the Activity entry in the data set on J774 was “Toxic”. Moreover, the outcome (in data set [15]; with Chlamydia trachomatis [17]) was inactive.
For `O=[N+]([O-])c1ccc(O)c(CN2CCN(c3ccccc3)CC2)c1`, the inhibition entry in [1], in data set [2], in data set [3] and in data set [4] was “inactive” in each case.
In the case of `Oc1c(CN2CCN(c3ccccn3)CC2)cc(Cl)c2cccnc12`, the values for the inhibition in data set [1] and in [2] were 80% and 98%, respectively. Also, the inhibition entry in data set [3] and in [4] was “inactive” in each case.
On to `O=[N+]([O-])c1cc(CN2CCN(c3ccc(F)cc3)CC2)c(O)c2ncccc12`, for which the inhibition entry is “Dose-dependent effect” in data set [5]; 94% and 83% in [8]; 56% and 66% in data set [11]; “Dose-dependent effect” in [13]; 88% and 81% in [14]; 17% and 38% in [16]. The result (in data set [6]; with Chlamydia trachomatis [18]) was Active. Also, in data set [7], the viability turned out to be 90.2%. Besides, the outcome (in the data set on Chlamydia trachomatis [9]; in data set [15]) was inactive. The same molecule registered an MIC against Chlamydia trachomatis [10] of 3.13 µM (≈ 1.2 µg/mL). This molecule also displayed an EC50 in data set [12] of 6.24 µM. Further, the Activity entry in the data set with J774 is reported as “Toxic”; with HeLa [19], “Non-toxic”; in the data set on HeLa [20], “Non-toxic”.
As to `Oc1c(CN2CCN(c3ccc(F)cc3)CC2)cc(Cl)c2cccnc12`, the values for the inhibition in data set [1] and in [2] were 93% and 97%, respectively. The inhibition result in [3] and in [4] was “inactive” throughout.
On to `O=[N+]([O-])c1ccc(O)c(CN2CCN(c3ccc(Cl)cc3)CC2)c1`, for which the inhibition result in data set [1], in [2], in data set [3] and in data set [4] was “inactive” in each case.
With `Cc1cccc(N2CCN(Cc3cc(Br)c4cccnc4c3O)CC2)c1`, the results for the inhibition in [1] and in [2] were 41% and 81%, respectively. Moreover, the inhibition result in data set [3] and in data set [4] was “inactive” throughout.
Take `CN1CCN(Cc2cc(Cl)c3cccnc3c2O)CC1`: the inhibition result in data set [1], in data set [3] and in data set [4] was “inactive” throughout. In data set [2], this molecule gave an inhibition of 48%.
Consider `CC1CN(Cc2cc([N+](=O)[O-])c3cccnc3c2O)CC(C)O1` (stereo not drawn), for which the inhibition in data set [1] came out at 76%; in data set [2], 93%. For the same molecule, the inhibition result in data set [3] and in data set [4] was “inactive” each time.
On to `Oc1c(CN2CCN(c3ccccc3)CC2)cc(Cl)c2cccnc12`, for which the inhibition in data set [1] is 14% and 22%. Moreover, the inhibition entry in [3] and in data set [4] was “inactive” in each case.
With `CCOc1ccccc1N1CCN(Cc2cc(Cl)c3cccnc3c2O)CC1`, the values for the inhibition in data set [1] and in data set [2] were 37% and 89%, respectively. Further, the inhibition result in data set [3] and in data set [4] was “inactive” each time.
For `COc1c(CN2CCN(c3ccccc3)CC2)cc(Br)c2cccnc12`, the inhibition entry in data set [1], in [2], in [3] and in data set [4] was “inactive” each time.
As for `O=[N+]([O-])c1cc(CN2CCN(c3ccccc3)CC2)c(O)c2ccccc12`, the inhibition result in [1], in [2], in data set [3] and in data set [4] was “inactive” each time.
In the case of `COc1c(CN2CCN(c3ccccc3)CC2)cc(Cl)c2cccnc12`, the inhibition entry in data set [1], in [2], in [3] and in data set [4] was “inactive” throughout.
